In ChEMBL document CHEMBL3286351, “Antibacterial evaluation of structurally amphipathic, membrane active small cationic peptidomimetics: synthesized by incorporating 3-amino benzoic acid as peptidomimetic element” (Eur J Med Chem, 2014):
Converted amounts (≈) assume the structure as drawn. Where a SMILES comes first, the peptide text is derived from it. [ ]: non-standard residue; d: D form. 3Abz = Nc1cccc(C(=O)O)c1; Orn = NCCC[CH](N)C(=O)O

Legend:
[1] = test system: Staphylococcus epidermidis; test: Antibacterial activity against methicillin-resistant Staphylococcus epidermidis ATCC 51625 assessed as growth inhibition after 18 hrs by CLSI microdilution broth assay; format: functional; settings: ATCC 51625, 18 h
Outline: (§1)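 Modified CLSI broth microdilution in Mueller-Hinton broth. Wells held 90 µL of about 2 × 10^5 CFU/mL inoculum plus 10 µL of serially diluted peptidomimetic, range 0.7-100 µg/mL. Plates were incubated overnight with agitation at 37 °C and absorbance read at 600 nm after 18 h. Controls: inoculum without compound, and uninoculated broth. Run in triplicate.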

[2] = Induction of hemolysis in human RBC assessed as hemoglobin release after 1 hr by microtiter plate reader analysis; format: cell-based, Erythrocyte; settings: for HC10: erythrocyte, 1 h; for HC50 at 1 h: red blood cells
Outline: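 Freshly isolated human RBCs washed three times in PBS (35 mM phosphate, 150 mM NaCl, pH 7.2) and used as a 4% (v/v) suspension. Mixed 1:1 with twofold serial dilutions of compound, incubated 1 h at 37 °C without agitation, then centrifuged. Supernatant A540 read. PBS defined 0% and 1% Triton X-100 defined 100% lysis; HC50 and HC10 derived.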

[3] = Selectivity ratio of HC50 for hemolysis in human RBC to MIC for Staphylococcus aureus
[4] = Retention time of the compound by HPLC analysis; format: physicochemical
Outline: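 Analytical RP-HPLC on a C18 column (5 µm, 4.6 × 250 mm) at room temperature. Run a linear gradient of 0.5-60% acetonitrile containing 0.05% TFA against water containing 0.05% TFA at 0.5 mL/min.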

[5] = test system: Escherichia coli; test: Antibacterial activity against Escherichia coli MTCC 723 assessed as growth inhibition after 18 hrs by CLSI microdilution broth assay; format: functional; settings: MTCC 723, 18 h
[6] = test system: Pseudomonas aeruginosa; test: Antibacterial activity against Pseudomonas aeruginosa MTCC 2295 assessed as growth inhibition after 18 hrs by CLSI microdilution broth assay; format: functional; settings: MTCC 2295, 18 h
[7] = test system: Staphylococcus aureus; test: Antibacterial activity against Staphylococcus aureus MTCC 3160 assessed as growth inhibition after 18 hrs by CLSI microdilution broth assay; format: functional; settings: MTCC 3160, 18 h
[8] = test system: Bacillus subtilis; test: Antibacterial activity against Bacillus subtilis MTCC 2763 assessed as growth inhibition after 18 hrs by CLSI microdilution broth assay; format: functional; settings: MTCC 2763, 18 h
[9] = test system: Staphylococcus aureus; test: Antibacterial activity against methicillin-resistant Staphylococcus aureus ATCC BAA-1720 assessed as growth inhibition after 18 hrs by CLSI microdilution broth assay; format: functional; settings: ATCC BAA-1720, 18 h; outline: as §1

Compound | MIC [1] [µg/mL] | HC10 [2] [µg/mL] | HC50 at 1 h [2] [µg/mL] | Selectivity ratio [3] | Retention_time [4] [min] | MIC [5] [µg/mL] | MIC [6] [µg/mL] | MIC [7] [µg/mL] | MIC [8] [µg/mL] | MIC [9] [µg/mL]
N=C(N)NCCCC(N)C(=O)NC(Cc1c[nH]c2ccccc12)C(=O)Nc1cccc(C(=O)NC(Cc2c[nH]c3ccccc23)C(=O)NC(CCCNC(=N)N)C(N)=O)c1 (stereo not given) (H-RW[3Abz]WR-NH2; configuration not given here) | 12.5 (≈ 15.2 µM) | 250 | 410 | 32.8 | 23.89 | 40 (≈ 48.7 µM) | 50 (≈ 60.9 µM) | 12.5 (≈ 15.2 µM) | 50 (≈ 60.9 µM) | 10 (≈ 12.2 µM)
N=C(N)NCCCC(NC(=O)C(Cc1c[nH]c2ccccc12)NC(=O)c1cccc(NC(=O)C(CCCNC(=N)N)NC(=O)C(CCCNC(=N)N)NC(=O)C(N)Cc2c[nH]c3ccccc23)c1)C(N)=O (stereo not given) (H-WRR[3Abz]WR-NH2; configuration not given here) | 10 (≈ 10.2 µM) | 190 | 380 | 25.3 | 27.66 | 50 (≈ 51.2 µM) | 50 (≈ 51.2 µM) | 15 (≈ 15.4 µM) | 70 (≈ 71.6 µM) | 12.5 (≈ 12.8 µM)
N=C(N)NCCCC(NC(=O)C(CCCNC(=N)N)NC(=O)c1cccc(NC(=O)C(Cc2c[nH]c3ccccc23)NC(=O)C(CCCNC(=N)N)NC(=O)C(N)Cc2c[nH]c3ccccc23)c1)C(N)=O (stereo not given) (H-WRW[3Abz]RR-NH2; configuration not given here) | 25 (≈ 25.6 µM) | 140 | 370 | 14.8 | 27.324 | 60 (≈ 61.4 µM) | 70 (≈ 71.6 µM) | 25 (≈ 25.6 µM) | 40 (≈ 40.9 µM) | 25 (≈ 25.6 µM)
N=C(N)NCCCC(NC(=O)c1cccc(NC(=O)C(CCCNC(=N)N)NC(=O)C(N)Cc2c[nH]c3ccccc23)c1)C(N)=O (stereo not given) (H-WR[3Abz]R-NH2; configuration not given here) | 200 (≈ 315 µM) | 300 | > 500 | > 3.3 | 24.184 | 200 (≈ 315 µM) | > 200 | 150 (≈ 236 µM) | 200 (≈ 315 µM) | 150 (≈ 236 µM)
N=C(N)NCCCC(NC(=O)C(CCCNC(=N)N)NC(=O)c1cccc(NC(=O)C(CCCNC(=N)N)NC(=O)C(N)Cc2c[nH]c3ccccc23)c1)C(N)=O (stereo not given) (H-WR[3Abz]RR-NH2; configuration not given here) | 100 (≈ 126 µM) | 325 | > 500 | > 5 | 22.64 | > 200 | > 200 | 100 (≈ 126 µM) | 170 (≈ 215 µM) | 120 (≈ 152 µM)
N=C(N)NCCCC(NC(=O)C(Cc1c[nH]c2ccccc12)NC(=O)c1cccc(NC(=O)C(CCCNC(=N)N)NC(=O)C(N)Cc2c[nH]c3ccccc23)c1)C(N)=O (stereo not given) (H-WR[3Abz]WR-NH2; configuration not given here) | 75 (≈ 91.4 µM) | 220 | 400 | 6.66 | 24.982 | 150 (≈ 183 µM) | 120 (≈ 146 µM) | 60 (≈ 73.1 µM) | 75 (≈ 91.4 µM) | 50 (≈ 60.9 µM)
N=C(N)NCCCC(NC(=O)C(CCCNC(=N)N)NC(=O)c1cccc(NC(=O)C(CCCNC(=N)N)NC(=O)C(Cc2c[nH]c3ccccc23)NC(=O)C(N)Cc2c[nH]c3ccccc23)c1)C(N)=O (stereo not given) (H-WWR[3Abz]RR-NH2; configuration not given here) | 50 (≈ 51.2 µM) | 200 | 380 | 7.6 | 27.34 | 75 (≈ 76.8 µM) | 100 (≈ 102 µM) | 50 (≈ 51.2 µM) | 70 (≈ 71.6 µM) | 50 (≈ 51.2 µM)
N=C(N)NCCCC(NC(=O)c1cccc(NC(=O)C(Cc2c[nH]c3ccccc23)NC(=O)C(N)Cc2c[nH]c3ccccc23)c1)C(N)=O (stereo not given) (H-WW[3Abz]R-NH2; configuration not given here) | > 200 | 100 | 240 | 2 | 28.661 | 150 (≈ 226 µM) | 170 (≈ 256 µM) | 120 (≈ 181 µM) | 150 (≈ 226 µM) | 200 (≈ 301 µM)
N=C(N)NCCCC(NC(=O)C(CCCNC(=N)N)NC(=O)c1cccc(NC(=O)C(Cc2c[nH]c3ccccc23)NC(=O)C(N)Cc2c[nH]c3ccccc23)c1)C(N)=O (stereo not given) (H-WW[3Abz]RR-NH2; configuration not given here) | 75 (≈ 91.4 µM) | 150 | 400 | 8 | 25.377 | 120 (≈ 146 µM) | 125 (≈ 152 µM) | 50 (≈ 60.9 µM) | 70 (≈ 85.3 µM) | 50 (≈ 60.9 µM)
NCCCC(NC(=O)C(CCCN)NC(=O)c1cccc(NC(=O)C(Cc2c[nH]c3ccccc23)NC(=O)C(CCCN)NC(=O)C(N)Cc2c[nH]c3ccccc23)c1)C(N)=O (stereo not given) (H-W[Orn]W[3Abz][Orn][Orn]-NH2; configuration not given here) | 20 (≈ 23.5 µM) | 175 | 450 | 18 | 24.782 | 70 (≈ 82.3 µM) | 75 (≈ 88.1 µM) | 25 (≈ 29.4 µM) | 40 (≈ 47 µM) | 25 (≈ 29.4 µM)
NCCCC(NC(=O)C(Cc1c[nH]c2ccccc12)NC(=O)c1cccc(NC(=O)C(CCCN)NC(=O)C(CCCN)NC(=O)C(N)Cc2c[nH]c3ccccc23)c1)C(N)=O (stereo not given) (H-W[Orn][Orn][3Abz]W[Orn]-NH2; configuration not given here) | 40 (≈ 47 µM) | 170 | 500 | 12.5 | 24.193 | 75 (≈ 88.1 µM) | 100 (≈ 118 µM) | 40 (≈ 47 µM) | 75 (≈ 88.1 µM) | 50 (≈ 58.8 µM)
NCCCC(N)C(=O)NC(Cc1c[nH]c2ccccc12)C(=O)NC(Cc1c[nH]c2ccccc12)C(=O)Nc1cccc(C(=O)NC(CCCN)C(=O)NC(CCCN)C(N)=O)c1 (stereo not given) (H-[Orn]WW[3Abz][Orn][Orn]-NH2; configuration not given here) | 50 (≈ 58.8 µM) | 150 | 440 | 8.8 | 23.979 | 100 (≈ 118 µM) | 100 (≈ 118 µM) | 50 (≈ 58.8 µM) | 100 (≈ 118 µM) | 50 (≈ 58.8 µM)
NCCCC(N)C(=O)NC(Cc1c[nH]c2ccccc12)C(=O)Nc1cccc(C(=O)NC(Cc2c[nH]c3ccccc23)C(=O)NC(CCCN)C(N)=O)c1 (stereo not given) (H-[Orn]W[3Abz]W[Orn]-NH2; configuration not given here) | 15 (≈ 20.4 µM) | 190 | > 500 | > 28.6 | 24.231 | 50 (≈ 67.9 µM) | 40 (≈ 54.3 µM) | 17.5 (≈ 23.7 µM) | 50 (≈ 67.9 µM) | 20 (≈ 27.1 µM)
